ChEMBL document CHEMBL4765317, “Novel bacterial topoisomerase inhibitors derived from isomannide” (Eur J Med Chem, 2020)
In brackets after ≈: the same amount, converted by molar mass.

Legend:
[1] = biological target: Voltage-gated inwardly rectifying potassium channel KCNH2 (Homo sapiens, UniProt Q12809); assay: Inhibition of human ERG
Staphylococcus aureus [2] = assay: Antibacterial activity against Staphylococcus aureus harboring DNA gyrase D83N mutant assessed as reduction in bacterial growth by CLSI based broth microdilution method; assay type: functional
In short: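 MIC against an isogenic NBTI-resistant daughter strain carrying a D83N substitution in DNA gyrase, originally selected under NBTI pressure from multidrug-resistant MRSA isolate 3527. CLSI broth microdilution was used, with values in µg/mL.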

[3] = Inhibition of Staphylococcus aureus topoisomerase IV using kDNA as substrate incubated for 30 mins by gel electrophoresis analysis
Staphylococcus aureus [4] = assay: Antibacterial activity against Staphylococcus aureus 3527 assessed as reduction in bacterial growth by CLSI based broth microdilution method; assay type: functional
In short: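 Host is a multidrug-resistant MRSA clinical isolate (formerly 1095), the parent of an isogenic D83N gyrase mutant. MIC was read by CLSI broth microdilution and reported in µg/mL.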

Staphylococcus aureus [5] = assay: Selectivity index, fold shift in MIC between parent and mutant; assay type: functional
In short: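 MICs by CLSI broth microdilution in µg/mL against multidrug-resistant MRSA isolate 3527 (formerly 1095) and its isogenic NBTI-resistant daughter strain carrying a gyrase D83N substitution. Value is the fold shift in MIC between parent and mutant.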

Staphylococcus aureus [6] = assay: Antibacterial activity against Staphylococcus aureus USA300 assessed as reduction in bacterial growth by CLSI based broth microdilution method; assay type: functional
[7] = Inhibition of Staphylococcus aureus DNA gyrase using relaxed pBR322 DNA as substrate incubated for 30 mins by agarose gel electrophoresis method
Staphylococcus aureus [8] = assay: Antibacterial activity against cystic fibrosis patient isolate Staphylococcus aureus assessed as reduction in bacterial growth by CLSI based broth microdilution method; assay type: functional
Staphylococcus aureus [9] = assay: Antibacterial activity against Staphylococcus aureus ATCC 29213 assessed as reduction in bacterial growth by CLSI based broth microdilution method; assay type: functional
Staphylococcus aureus [10] = assay: Selectivity index, ratio of IC50 for inhibition of Staphylococcus aureus topoisomerase IV to IC50 for inhibition of Staphylococcus aureus DNA gyrase
In short: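 Ratio of S. aureus TopoIV IC50 to S. aureus DNA gyrase IC50, both from gel-based assays. TopoIV read-out was inhibition of decatenation; gyrase read-out was inhibition of supercoiling.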

Streptococcus pyogenes = assay: Antibacterial activity against Streptococcus pyogenes LSI-1235 assessed as reduction in bacterial growth by CLSI based broth microdilution method; assay type: functional
Streptococcus pneumoniae [11] = assay: Antibacterial activity against penicillin-resistant Streptococcus pneumoniae LSI-4246 assessed as reduction in bacterial growth by CLSI based broth microdilution method; assay type: functional
Enterococcus faecium [12] = assay: Antibacterial activity against Vancomycin-resistant Enterococcus faecium LSI-3340 assessed as reduction in bacterial growth by CLSI based broth microdilution method; assay type: functional
Enterococcus faecalis = assay: Antibacterial activity against Enterococcus faecalis ATCC 29212 assessed as reduction in bacterial growth by CLSI based broth microdilution method; assay type: functional
Enterococcus faecium [13] = assay: Antibacterial activity against Vancomycin-susceptible Enterococcus faecium DRL-4193 assessed as reduction in bacterial growth by CLSI based broth microdilution method; assay type: functional
Streptococcus pneumoniae [14] = assay: Antibacterial activity against penicillin-susceptible Streptococcus pneumoniae LSI-4234 assessed as reduction in bacterial growth by CLSI based broth microdilution method; assay type: functional
Staphylococcus aureus [15] = assay: Antibacterial activity against methicillin-resistant Staphylococcus aureus DRL-3161 assessed as reduction in bacterial growth by CLSI based broth microdilution method; assay type: functional

Chain of Voltage-gated inwardly rectifying potassium channel KCNH2 (Q12809 whole entry): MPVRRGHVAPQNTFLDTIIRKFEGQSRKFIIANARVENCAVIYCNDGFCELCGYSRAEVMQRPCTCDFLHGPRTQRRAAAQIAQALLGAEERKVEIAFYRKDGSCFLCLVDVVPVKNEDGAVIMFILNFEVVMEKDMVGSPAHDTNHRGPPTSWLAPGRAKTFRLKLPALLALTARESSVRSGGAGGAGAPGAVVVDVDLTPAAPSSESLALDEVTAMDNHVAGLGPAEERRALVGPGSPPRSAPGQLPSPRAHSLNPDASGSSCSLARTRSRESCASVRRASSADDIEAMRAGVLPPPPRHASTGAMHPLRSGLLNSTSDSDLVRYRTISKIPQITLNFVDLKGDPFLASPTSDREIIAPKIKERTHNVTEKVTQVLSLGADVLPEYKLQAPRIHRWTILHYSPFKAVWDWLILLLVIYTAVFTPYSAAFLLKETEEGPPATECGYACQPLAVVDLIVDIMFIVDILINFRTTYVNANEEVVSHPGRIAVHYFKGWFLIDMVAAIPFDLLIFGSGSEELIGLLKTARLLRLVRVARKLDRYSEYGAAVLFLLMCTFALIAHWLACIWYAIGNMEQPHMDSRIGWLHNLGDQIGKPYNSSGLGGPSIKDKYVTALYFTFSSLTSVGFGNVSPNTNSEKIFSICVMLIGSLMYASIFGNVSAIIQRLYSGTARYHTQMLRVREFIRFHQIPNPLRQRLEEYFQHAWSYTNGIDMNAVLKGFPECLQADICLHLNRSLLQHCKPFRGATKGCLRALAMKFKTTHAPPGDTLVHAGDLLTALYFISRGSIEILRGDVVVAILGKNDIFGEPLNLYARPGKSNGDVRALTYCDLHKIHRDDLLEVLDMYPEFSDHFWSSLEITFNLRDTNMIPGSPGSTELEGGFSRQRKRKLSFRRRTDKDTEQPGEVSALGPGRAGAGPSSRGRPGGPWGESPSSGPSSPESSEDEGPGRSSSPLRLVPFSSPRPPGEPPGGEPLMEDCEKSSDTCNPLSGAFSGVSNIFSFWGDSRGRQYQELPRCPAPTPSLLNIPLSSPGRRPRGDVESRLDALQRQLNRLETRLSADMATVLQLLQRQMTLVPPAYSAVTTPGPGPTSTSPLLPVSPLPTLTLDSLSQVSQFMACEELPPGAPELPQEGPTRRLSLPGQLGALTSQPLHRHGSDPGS

Q: Which IC50 [1] does the source give for `COc1ccc2ncc(F)c(CC[C@H]3OC[C@H](NCc4cc5c(cn4)OCCO5)CO3)c2n1` here?
A: 15 µM

Q: Which results are given for `COc1ccc2ncc(F)c(CC[C@@]3(O)CO[C@@H]4[C@@H](NCc5ccc6c(n5)NC(=O)CO6)CO[C@@H]43)c2n1`?
A: MIC (Staphylococcus aureus [2]): 8 mg/L (≈ 15.6 µM); IC50 [3]: Not Active; MIC (Staphylococcus aureus [4]): 1 mg/L (≈ 1.95 µM); IC50 [1]: 12 µM; Ratio (Staphylococcus aureus [5]): 8; MIC (Staphylococcus aureus [6]): 1 mg/L (≈ 1.95 µM); IC50 [7]: 0.54 µM; MIC (Staphylococcus aureus [8]): 2 mg/L (≈ 3.91 µM); MIC (Staphylococcus aureus [9]): 2 mg/L (≈ 3.91 µM)

Q: Which MIC (Staphylococcus aureus [6]) does the source give for `COc1ccc2nccc(CC[C@@]3(O)CO[C@@H]4[C@@H](NCc5ccc6c(c5)OCCO6)CO[C@@H]43)c2c1` here?
A: 16 mg/L (≈ 33.4 µM)

Q: What about the MIC (Staphylococcus aureus [8]) of the same compound?
A: 16 mg/L (≈ 33.4 µM)

Q: What about the MIC (Staphylococcus aureus [9]) of the same compound?
A: 16 mg/L (≈ 33.4 µM)

Q: Which results are given for `COc1ccc2ncc(F)c(CC[C@@]3(O)CO[C@@H]4[C@@H](NCc5ccc6c(c5)OCCO6)CO[C@@H]43)c2n1`?
A: MIC (Staphylococcus aureus [2]): 4 mg/L (≈ 8.04 µM); IC50 ([3]; read-out: IC50): 2.6 µM; MIC (Staphylococcus aureus [4]): 1 mg/L (≈ 2.01 µM); IC50 [1]: 20 µM; Ratio (Staphylococcus aureus [5]): 4; MIC (Staphylococcus aureus [6]): 1 mg/L (≈ 2.01 µM); IC50 [7]: 0.2 µM; MIC (Staphylococcus aureus [8]): 1 mg/L (≈ 2.01 µM); MIC (Staphylococcus aureus [9]): 0.5 mg/L (≈ 1 µM); Ratio IC50 (Staphylococcus aureus [10]): 13

Q: Which results are given for `COc1ccc2nccc(CC[C@@]3(O)CO[C@@H]4[C@@H](NCc5ccc(C)cc5)CO[C@@H]43)c2c1`?
A: MIC (Staphylococcus aureus [6]): > 8 mg/L; MIC (Staphylococcus aureus [8]): > 8 mg/L; MIC (Staphylococcus aureus [9]): > 8 mg/L

Q: With `COc1ccc2ncc(F)c(CC[C@H]3OC[C@H](NCc4ccc5c(c4)OCCO5)CO3)c2n1` as the compound, how does the MIC (Staphylococcus aureus [2]) read?
A: 4 mg/L (≈ 8.78 µM)

Q: What about the MIC (Streptococcus pyogenes) of the same compound?
A: ≤ 0.06 mg/L

Q: What about the MIC (Streptococcus pneumoniae [11]) of the same compound?
A: ≤ 0.06 mg/L

Q: And the MIC (Enterococcus faecium [12])?
A: 0.12 mg/L (≈ 0.263 µM)

Q: What about the MIC (Enterococcus faecalis) of the same compound?
A: 0.5 mg/L (≈ 1.1 µM)

Q: What about the IC50 ([3]; read-out: IC50) of the same compound?
A: 1 µM

Q: What about the MIC (Staphylococcus aureus [4]) of the same compound?
A: ≤ 0.25 mg/L

Q: And the IC50 [1]?
A: 8 µM

Q: What about the MIC (Enterococcus faecium [13]) of the same compound?
A: 0.12 mg/L (≈ 0.263 µM)

Q: And the Ratio (Staphylococcus aureus [5])?
A: > 16

Q: What about the MIC (Staphylococcus aureus [6]) of the same compound?
A: 0.125 mg/L (≈ 0.274 µM)

Q: And the IC50 [7]?
A: 0.03 µM

Q: And the MIC (Staphylococcus aureus [8])?
A: 0.25 mg/L (≈ 0.549 µM)

Q: What about the MIC (Streptococcus pneumoniae [14]) of the same compound?
A: 0.25 mg/L (≈ 0.549 µM)

Q: What about the MIC (Staphylococcus aureus [15]) of the same compound?
A: ≤ 0.06 mg/L

Q: And the MIC (Staphylococcus aureus [9])?
A: < 0.25 mg/L

Q: What about the Ratio IC50 (Staphylococcus aureus [10]) of the same compound?
A: 33

Q: Which MIC (Staphylococcus aureus [2]) does the source give for `COc1ccc2ncc(F)c(CC[C@@]3(O)CO[C@@H]4[C@@H](NCc5ccc(Cl)c(Cl)c5)CO[C@@H]43)c2n1` here?
A: 4 mg/L (≈ 7.87 µM)

Q: And the IC50 ([3]; read-out: IC50)?
A: 2.9 µM

Q: And the MIC (Staphylococcus aureus [4])?
A: 0.25 mg/L (≈ 0.492 µM)

Q: What about the MIC (Staphylococcus aureus [6]) of the same compound?
A: 0.5 mg/L (≈ 0.984 µM)

Q: What about the IC50 [7] of the same compound?
A: 0.2 µM

Q: And the MIC (Staphylococcus aureus [8])?
A: 0.5 mg/L (≈ 0.984 µM)

Q: And the MIC (Staphylococcus aureus [9])?
A: ≤ 0.25 mg/L

Q: Which MIC (Staphylococcus aureus [2]) does the source give for `COc1ccc2ncc(F)c(CC[C@@]3(O)CO[C@@H]4[C@@H](NCc5ccc(C)cc5)CO[C@@H]43)c2n1` here?
A: 16 mg/L (≈ 35.3 µM)

Q: What about the IC50 ([3]; read-out: IC50) of the same compound?
A: 7.5 µM

Q: And the MIC (Staphylococcus aureus [4])?
A: 2 mg/L (≈ 4.41 µM)

Q: And the Ratio (Staphylococcus aureus [5])?
A: 8

Q: What about the MIC (Staphylococcus aureus [6]) of the same compound?
A: 2 mg/L (≈ 4.41 µM)

Q: What about the IC50 [7] of the same compound?
A: 0.18 µM

Q: And the MIC (Staphylococcus aureus [8])?
A: 2 mg/L (≈ 4.41 µM)

Q: And the MIC (Staphylococcus aureus [9])?
A: 1 mg/L (≈ 2.21 µM)

Q: What about the Ratio IC50 (Staphylococcus aureus [10]) of the same compound?
A: 42

Q: With `COc1ccc2ncc(F)c(CC[C@]3(O)CC[C@H](NCc4ccc5c(c4)OCCO5)CC3)c2n1` as the compound, how does the IC50 [1] read?
A: 2.3 µM

Q: With `COc1ccc2ncc(F)c(CC[C@]3(O)CC[C@H](NCc4ccc(Cl)c(Cl)c4)CC3)c2n1` as the compound, how does the IC50 [1] read?
A: 3.8 µM

Q: For `COc1ccc2ncc(F)c(CC[C@H]3OC[C@H](NCc4ccc(Cl)c(Cl)c4)CO3)c2n1`, which IC50 [1] is on record?
A: 7.9 µM

Q: What does the source list for `COc1ccc2nccc(CC[C@@]3(O)CO[C@@H]4[C@@H](NCc5ccccc5)CO[C@@H]43)c2c1`?
A: MIC (Staphylococcus aureus [6]): > 8 mg/L; MIC (Staphylococcus aureus [8]): > 8 mg/L; MIC (Staphylococcus aureus [9]): > 8 mg/L

Q: For `COc1ccc2ncc(F)c(CC[C@]3(O)CC[C@@H](NCc4ccc5c(c4)OCCO5)CC3)c2n1`, which IC50 [1] is on record?
A: 2.2 µM
